Assays:
[1] = tested on: C3 cells; assay: CT-luci reporter gene assay to measure the ability to increase transcription of a […] linked to the human CT gene.
[2] = tested on: C3 cells; assay: Calcitonin (CT) secretion/RIA assay to measure the ability of compound to increase cellular levels and secretion of human CT.
[3] = target: T1, Phosphodiesterase 4 (Homo sapiens, UniProt P27815+Q08499+Q07343+Q08493); assay: PDE4 30 assay to measure the percent rolipram activity of the PDE4 assay at 30 micro M concentration of the compound.; format: protein assay
How it was run: (§1)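 U937 PDE4 preparation, 1 µM [3H]cAMP, 37 °C, test compound at 30 µM. Activity scaled to rolipram: no rolipram inhibition = 0%, full rolipram inhibition (10 µM) = 100%.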

[4] = tested on: Rattus norvegicus; assay: The compound was tested for its bone protection activity at 30 mg/kg/day by intra peritoneal administration.; format: functional
How it was run: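 Mature female Sprague-Dawley rats, bilaterally ovariectomized or sham-operated, 4-5 days recovery; compound in 1% Tween 80 in saline, i.p. 30 mg/kg/day for 4 weeks; 7-8 rats per group. Proximal tibia trabecular BMD by QCT under ketamine/xylazine/acepromazine; % protection with OVX = 0%, sham = 100%; p < 0.05.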

[5] = target: T1, Phosphodiesterase 4; assay: Concentration at which 50% of the activity of the Phosphodiesterase 4 from Human U937 cells is inhibited; format: cell-based; conditions: u-937
[6] = target: T1, Phosphodiesterase 4; assay: PDE4 30 assay to measure the percent rolipram activity of the PDE4 assay at 30 uM concentration of the compound.; format: protein assay
How it was run: as §1

[7] = target: T1, Phosphodiesterase 4; assay: Percent rolipram activity at 30 uM (PDE 30 assay); format: protein assay
How it was run: as §1

[8] = tested on: C3 cells; assay: CT-luci reporter gene assay to measure the ability to increase transcription of a […] linked to the human CT gene.; remark: listed apart in the source
[9] = tested on: Rattus norvegicus; assay: The compound was tested for its bone protection activity at 50 mg/kg/day by oral administration.

Structure (SMILES) | PDE4 inhibition relative to rolipram [3] [%] | IC50 [5] [µM] | PDE4 inhibition relative to rolipram [6] [%] | Rolipram activity [7] [%] | TAR [1] | CTS [2] | Protection [4] [%] | TAR [8] | Protection [9] [%]
CCCCn1c(=O)c2c(nc(C)n2S(=O)(=O)c2cccc3ccccc23)n(CCCC)c1=O | 94 |  |  |  | 1.7 | 2.2 |  |  | 
CCCCn1c(=O)c2c(ncn2S(=O)(=O)c2cc(C)c(Cl)cc2C)n(CCCC)c1=O | 72 | 23.3 |  |  | 2.5 | 5.3 | 52 |  | 
CCCCn1c(=O)c2c(ncn2S(=O)(=O)c2ccccc2F)n(CCCC)c1=O |  |  | 53 |  |  | 1.7 |  | 2 | 
CCCCn1c(=O)n(CC2CC2)c(=O)c2c1ncn2S(=O)(=O)c1ccc(OC)c(OC)c1 | 97 |  |  |  | 2.8 | 0.7 |  |  | 
CCCCn1c(=O)[nH]c(=O)c2c1ncn2S(=O)(=O)c1ccc(OC)c(OC)c1 | 25 |  |  |  | 1.3 | 0.8 |  |  | 
CCCCn1c(=O)c2c(ncn2S(=O)(=O)c2ccccc2C(=O)OC)n(CCCC)c1=O |  | 1.3 | 61 |  |  | 3.1 |  | 3.5 | 
CCCCn1c(=O)c2c(ncn2S(=O)(=O)c2ccc(OC)cc2)n(CCCC)c1=O |  |  | 49 |  |  | 4.6 |  | 1.9 | 
CCCCn1c(=O)n(CC2CCC2)c(=O)c2c1ncn2S(=O)(=O)c1ccc(OC)c(OC)c1 | 87 |  |  |  | 2.9 | 0.9 |  |  | 
CCCCn1c(=O)c2c(nc(C)n2S(=O)(=O)c2ccc(OC)c(OC)c2)n(CCCC)c1=O | 100 |  |  |  | 1.5 | 2.6 |  |  | 
CCCCn1c(=O)c2c(ncn2S(=O)(=O)c2cc(C)ccc2C)n(CCCC)c1=O |  |  | 92 |  |  | 6.6 |  | 2.6 | 
CCCCn1c(=O)c2c(ncn2S(=O)(=O)c2ccc(C(C)(C)C)cc2)n(CCCC)c1=O | 33 |  |  |  | 1.8 | 5.1 |  |  | 
CCCCn1c(=O)c2c(ncn2S(=O)(=O)c2cccc([N+](=O)[O-])c2)n(CCCC)c1=O |  |  | 37 |  |  | 2.9 | 30 | 2 | 
CCCCn1c(=O)c2c(ncn2S(=O)(=O)c2ccc(OC)c(OC)c2)n(CCCC)c1=O |  | 1.2 | 59 |  | 2.5 | 4.7 | 35 |  | 
CCCCn1c(=O)c2c(nc(C)n2S(=O)(=O)c2cccc([N+](=O)[O-])c2)n(CCCC)c1=O | 85 |  |  |  | 1.8 | 3.7 |  |  | 
CCCCn1c(=O)c2c(ncn2S(=O)(=O)c2ccc(NO)cc2)n(CCCC)c1=O |  |  | 18 |  | 2 | 5.6 |  |  | 
CCCCn1c(=O)c2c(ncn2S(=O)(=O)c2ccc(OC(F)(F)F)cc2)n(CCCC)c1=O |  |  | 0 |  | 2 | 4.9 |  |  | 
CCCCn1c(=O)c2c(ncn2S(=O)(=O)c2ccccc2)n(CCCC)c1=O |  |  | 5 |  |  | 3.9 |  | 1.9 | 
CCCCn1c(=O)c2c(ncn2S(=O)(=O)c2cc(F)ccc2C)n(CCCC)c1=O |  |  | 86 |  |  | 6.6 |  | 2.8 | 
CCCCn1c(=O)c2c(nc(C)n2S(=O)(=O)c2ccccc2)n(CCCC)c1=O | 100 |  |  |  | 1.7 | 4 |  |  | 
CCCCn1c(=O)n(CCC(C)C)c(=O)c2c1ncn2S(=O)(=O)c1ccc(OC)c(OC)c1 | 86 |  |  |  | 2.6 | 3.7 |  |  | 
CCCCn1c(=O)c2c(ncn2S(=O)(=O)c2cccc3ccccc23)n(CCCC)c1=O | 17 |  |  |  | 2.5 | 4.5 | 37 |  | 
CCCCn1c(=O)c2c(ncn2S(=O)(=O)c2c(C)cc(C)cc2C)n(CCCC)c1=O | 58 | 6 |  |  | 1.9 | 4 | 50 |  | 
CCCCn1c(=O)n(CC=C(C)C)c(=O)c2c1ncn2S(=O)(=O)c1ccc(OC)c(OC)c1 | 77 |  |  |  | 2.8 | 3.7 |  |  | 

Now from value to molecule, other results behind:

PDE4 inhibition relative to rolipram [3] [%] | IC50 [5] [µM] | PDE4 inhibition relative to rolipram [6] [%] | Rolipram activity [7] [%] | Structure (SMILES) | TAR [1] | CTS [2] | Protection [4] [%] | TAR [8] | Protection [9] [%]
48 |  |  |  | CCCCn1c(=O)c2c(ncn2S(=O)(=O)c2cccs2)n(CCCC)c1=O | 2.2 | 2.9 |  |  | 
 |  | 54 |  | CCCCOc1ccc(S(=O)(=O)n2cnc3c2c(=O)n(CCCC)c(=O)n3CCCC)cc1 | 2.2 | 5 |  |  | 
 |  |  | 100 | CCCCn1c(=O)c2c(ncn2CC(C)=O)n(CCCC)c1=O [DENBUFYLLINE] | 2.1 | 3.5 | 49 |  | 
 |  | 15 |  | CCCCn1c(=O)c2c(ncn2S(=O)(=O)CCCC)n(CCCC)c1=O |  | 4.7 | 23 | 2 | 
 |  | 54 |  | CCCCn1c(=O)c2c(ncn2S(=O)(=O)CCC)n(CCCC)c1=O |  | 2.2 |  | 2.3 | 
7 | 3.2 |  |  | CCCCn1c(=O)c2c(ncn2S(=O)(=O)Cc2ccccc2)n(CCCC)c1=O | 2.3 | 5.1 | 25 |  | 
 | 25.2 | 84 |  | CCCCn1c(=O)c2c(ncn2S(C)(=O)=O)n(CCCC)c1=O |  | 4.7 |  | 1.9 | 
0 |  |  |  | CCCCCCCCn1c(=O)c2c(ncn2S(=O)(=O)c2ccc(OC)c(OC)c2)n(CCCC)c1=O | 0.7 | 1.1 |  |  | 
 |  | 12 |  | CCCCCCCCS(=O)(=O)n1cnc2c1c(=O)n(CCCC)c(=O)n2CCCC |  | 4.7 |  | 2.1 | 
 | 4.1 | 71 |  | CCCCn1c(=O)c2c(ncn2S(=O)(=O)CCCCl)n(CCCC)c1=O |  | 3.6 | 47 | 2.1 | 50
95 |  |  |  | CCCCn1c(=O)c2c(nc(C)n2S(=O)(=O)CCCCl)n(CCCC)c1=O | 1.7 | 4.1 |  |  | 
